Where a SMILES comes first, the peptide text is derived from it. [ ]: non-standard residue; d: D form.
How the values were obtained:
[1] = biological target: T1, Solute carrier organic anion transporter family member 1B1 (Homo sapiens, UniProt Q9Y6L6); test: TP_TRANSPORTER: inhibition of E1S uptake (E1S: 0.004 uM, Carnitine: 50 uM) in Xenopus laevis oocytes; assay type: functional, cell-based; conditions: oocyte
T1 sequence (Q9Y6L6 whole entry): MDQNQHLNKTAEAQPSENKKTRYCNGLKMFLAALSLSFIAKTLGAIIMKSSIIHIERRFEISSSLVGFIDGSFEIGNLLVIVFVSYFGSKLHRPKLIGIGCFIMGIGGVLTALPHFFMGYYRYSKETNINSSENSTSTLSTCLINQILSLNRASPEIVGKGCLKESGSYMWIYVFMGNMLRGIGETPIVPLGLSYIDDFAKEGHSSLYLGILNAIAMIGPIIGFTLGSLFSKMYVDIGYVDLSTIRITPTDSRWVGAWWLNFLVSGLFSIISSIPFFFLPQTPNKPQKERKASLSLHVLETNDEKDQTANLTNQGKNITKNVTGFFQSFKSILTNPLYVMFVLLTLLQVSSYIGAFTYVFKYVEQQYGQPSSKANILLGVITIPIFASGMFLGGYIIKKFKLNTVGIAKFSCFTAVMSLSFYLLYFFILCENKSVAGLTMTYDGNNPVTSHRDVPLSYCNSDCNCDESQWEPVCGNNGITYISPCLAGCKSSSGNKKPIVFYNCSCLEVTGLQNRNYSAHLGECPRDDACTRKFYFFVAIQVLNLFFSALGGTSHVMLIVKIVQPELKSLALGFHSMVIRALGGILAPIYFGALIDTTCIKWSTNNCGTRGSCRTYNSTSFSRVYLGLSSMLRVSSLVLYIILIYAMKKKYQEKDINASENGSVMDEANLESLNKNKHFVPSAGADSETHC
Summary of the method: (§1)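 Oocytes injected with OATP-C cRNA (25 ng), cultured 3 days in modified Barth's solution, then incubated 30 min at 25 °C in medium 1 (pH 7.4) with [3H]estrone-3-sulfate (4 nM) plus or minus inhibitor. OATP-C-specific uptake = total minus water-injected oocyte uptake, expressed as percent of control; mean ± s.e.m., n = 5–10.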

[2] = biological target: T2, Solute carrier organic anion transporter family member 1B1 (OATP1B1) (Homo sapiens, UniProt Q9Y6L6); test: TP_TRANSPORTER: inhibition of E1S uptake (E1S: 0.004 uM, des-tyrosine DADLE: 1000 uM) in Xenopus laevis oocytes; assay type: functional, cell-based, Oocyte; parameters: scale not given: the % may be the effect or the level left; conditions: probe E1S (0.004 uM), read-out: Activity; summary of the method: as §1
T2 sequence (Q9Y6L6 whole entry): T1 sequence (Q9Y6L6 whole entry)

[3] = biological target: T2, Solute carrier organic anion transporter family member 1B1 (OATP1B1); test: TP_TRANSPORTER: inhibition of E1S uptake (E1S: 0.004 uM, Quinidine: 500 uM) in Xenopus laevis oocytes; assay type: functional, cell-based, Oocyte; parameters: scale not given: the % may be the effect or the level left; conditions: probe E1S (0.004 uM), read-out: Activity; summary of the method: as §1
[4] = biological target: T2, Solute carrier organic anion transporter family member 1B1 (OATP1B1); test: TP_TRANSPORTER: inhibition of E1S uptake (E1S: 0.004 uM, DADLE: 1000 uM) in Xenopus laevis oocytes; assay type: functional, cell-based, Oocyte; parameters: scale not given: the % may be the effect or the level left; conditions: probe E1S (0.004 uM), read-out: Activity; summary of the method: as §1
[5] = biological target: T2, Solute carrier organic anion transporter family member 1B1 (OATP1B1); test: TP_TRANSPORTER: inhibition of E1S uptake (E1S: 0.004 uM, BSP: 50 uM) in Xenopus laevis oocytes; assay type: functional, cell-based, Oocyte; parameters: scale not given: the % may be the effect or the level left; conditions: probe E1S (0.004 uM), read-out: Activity; summary of the method: as §1
[6] = biological target: T2, Solute carrier organic anion transporter family member 1B1 (OATP1B1); test: TP_TRANSPORTER: inhibition of DPDPE uptake (DPDPE: 0.02 uM) in Xenopus laevis oocytes; assay type: functional, cell-based, Oocyte; parameters: scale not given: the % may be the effect or the level left; conditions: probe DPDPE (0.02 uM)
[7] = biological target: T2, Solute carrier organic anion transporter family member 1B1 (OATP1B1); test: in vitro; conditions: xenopus laevis, Xenopus laevis oocytes, probe E1S (0.004 uM)
[8] = biological target: T1, Solute carrier organic anion transporter family member 1B1; test: TP_TRANSPORTER: inhibition of E1S uptake (E1S: 0.004 uM, Gly4: 5000 uM) in Xenopus laevis oocytes; assay type: functional, cell-based; conditions: oocyte; summary of the method: as §1
[9] = biological target: T1, Solute carrier organic anion transporter family member 1B1; test: TP_TRANSPORTER: inhibition of E1S uptake (E1S: 0.004 uM, Ala4: 5000 uM) in Xenopus laevis oocytes; assay type: functional, cell-based; conditions: oocyte; summary of the method: as §1
[10] = biological target: T2, Solute carrier organic anion transporter family member 1B1 (OATP1B1); test: TP_TRANSPORTER: inhibition of E1S uptake (E1S: 0.004 uM, YGG: 1000 uM) in Xenopus laevis oocytes; assay type: functional, cell-based, Oocyte; parameters: scale not given: the % may be the effect or the level left; conditions: probe E1S (0.004 uM), read-out: Activity; summary of the method: as §1
[11] = biological target: T1, Solute carrier organic anion transporter family member 1B1; test: TP_TRANSPORTER: uptake of [D-Pen2,D-Pen5]-enkephalin at a concentration of 0.02 u M in Xenopus laevis oocytes; assay type: functional, cell-based; conditions: oocyte, 0.02 µM
Summary of the method: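 OATP-C cRNA- or water-injected oocytes incubated 60 min at 25 °C in medium 1 (pH 7.4) with [3H]DPDPE (20 nM). Washed with ice-cold buffer, solubilized in 5% SDS, radioactivity counted. Uptake given as cell-to-medium ratio (uptake amount divided by medium concentration); mean ± s.e.m., n = 5–10.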

[12] = biological target: T1, Solute carrier organic anion transporter family member 1B1; test: TP_TRANSPORTER: inhibition of E1S uptake (E1S: 0.004 uM, PAH: 500 uM) in Xenopus laevis oocytes; assay type: functional, cell-based; conditions: oocyte; summary of the method: as §1
[13] = biological target: T2, Solute carrier organic anion transporter family member 1B1 (OATP1B1); test: TP_TRANSPORTER: inhibition of E1S uptake (E1S: 0.004 uM, Ala5: 5000 uM) in Xenopus laevis oocytes; assay type: functional, cell-based, Oocyte; parameters: scale not given: the % may be the effect or the level left; conditions: probe E1S (0.004 uM), read-out: Activity; summary of the method: as §1
[14] = biological target: T1, Solute carrier organic anion transporter family member 1B1; test: TP_TRANSPORTER: inhibition of E1S uptake (E1S: 0.004 uM, CCK-8: 100 uM) in Xenopus laevis oocytes; assay type: functional, cell-based; parameters: scale not given: the % may be the effect or the level left; conditions: oocyte; summary of the method: as §1
[15] = biological target: T1, Solute carrier organic anion transporter family member 1B1; test: TP_TRANSPORTER: inhibition of E1S uptake (E1S: 0.004 uM, YdAG: 1000 uM) in Xenopus laevis oocytes; assay type: functional, cell-based; conditions: oocyte; summary of the method: as §1

SMILES: C[N+](C)(C)CC(O)CC(=O)[O-] (stereo unspecified) [CARNITINE]
- Activity [1]: is not an inhibitor [-]

SMILES: CC(C)C[C@@H](NC(=O)[C@H](Cc1ccccc1)NC(=O)CNC(=O)[C@@H](C)N)C(=O)O
- activity at 1000 µM [2]: 62.5%

SMILES: C=C[C@H]1C[N@@]2CC[C@H]1C[C@@H]2[C@@H](O)c1ccnc2ccc(OC)cc12 [QUINIDINE]
- activity at 500 µM [3]: 81%

SMILES: CC(C)C[C@@H](NC(=O)[C@H](Cc1ccccc1)NC(=O)CNC(=O)[C@@H](C)NC(=O)[C@@H](N)Cc1ccc(O)cc1)C(=O)O [DADLE]
- activity at 1000 µM [4]: 35.4%

SMILES: O=C1OC(c2ccc(O)c(S(=O)(=O)O)c2)(c2ccc(O)c(S(=O)(=O)O)c2)c2c(Br)c(Br)c(Br)c(Br)c21 [SULFOBROMOPHTHALEIN SODIUM]
- activity at 50 µM [5]: 8%
- Activity [6]: 25%

SMILES: CC(C)C[C@H](NC(=O)[C@H](Cc1ccccc1)NC(=O)CNC(=O)CNC(=O)[C@@H](N)Cc1ccc(O)cc1)C(=O)O [ENKEPHALIN]
- activity at 1000 µM [7]: 26.8%

SMILES: NCC(=O)NCC(=O)NCC(=O)NCC(=O)O (H-GGGG-OH)
- Activity [8]: is not an inhibitor [-]

SMILES: C[C@H](N)C(=O)N[C@@H](C)C(=O)N[C@@H](C)C(=O)N[C@@H](C)C(=O)O (H-AAAA-OH)
- Activity [9]: is not an inhibitor [-]

SMILES: N[C@@H](Cc1ccc(O)cc1)C(=O)NCC(=O)NCC(=O)O (H-Tyr-Gly-Gly-OH)
- activity at 1000 µM [10]: 77.2%

SMILES: CC1(C)SSC(C)(C)[C@@H](NC(=O)[C@@H](N)Cc2ccc(O)cc2)C(=O)NCC(=O)N[C@@H](Cc2ccccc2)C(=O)N[C@H]1C(=O)O
- Activity [11]: substrate [+]

SMILES: C[C@]12CC[C@@H]3c4ccc(OS(=O)(=O)O)cc4CC[C@H]3[C@@H]1CCC2=O [ESTRONE SULFURIC ACID]
- Activity [6]: 50%

SMILES: Nc1ccc(C(=O)NCC(=O)O)cc1 [AMINOHIPPURIC ACID]
- Activity [12]: is not an inhibitor [-]

SMILES: C[C@H](N)C(=O)N[C@@H](C)C(=O)N[C@@H](C)C(=O)N[C@@H](C)C(=O)N[C@@H](C)C(=O)O
- activity at 5000 µM [13]: 86.3%

SMILES: CSCC[C@H](NC(=O)[C@H](Cc1ccc(OS(=O)(=O)O)cc1)NC(=O)[C@@H](N)CC(=O)O)C(=O)NCC(=O)N[C@@H](Cc1c[nH]c2ccccc12)C(=O)N[C@@H](CCSC)C(=O)N[C@@H](CC(=O)O)C(=O)N[C@@H](Cc1ccccc1)C(N)=O [SINCALIDE]
- Activity [14]: 9.1%

SMILES: C[C@@H](NC(=O)[C@@H](N)Cc1ccc(O)cc1)C(=O)NCC(=O)O (H-Tyr-[dA]-Gly-OH)
- Activity [15]: is not an inhibitor [-]

From ChEMBL document CHEMBL2074476, “Contribution of organic anion transporting polypeptide OATP-C to hepatic elimination of the opioid pentapeptide analogue [D-Ala2, D-Leu5]-enkephalin” (J Pharm Pharmacol, 2003)
